SMILES strings stand for the structures.

5 molecules from ChEMBL document CHEMBL1155259, “Synthesis and multidrug resistance reversal activity of dihydroptychantol A and its novel derivatives” (2009) can be followed below.

Experiment [1] can be described thus: Cytotoxicity against adriamycin-resistant human K562/A02 cells at 10 uM after 48 hrs by MTT assay. The experiment is classed as functional. Conditions: K562/A02, 48 h. An outline of the steps:
(§1)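 Cells grown in RPMI 1640 with 10% FBS at 37 °C, 5% CO₂ until roughly 50–70% confluent, then cultured in 24-well plates and exposed to vehicle (DMSO) or test compound alone at 10 μM for 48 h. Percent growth inhibition measured by MTT assay; three replicates per treatment, assay repeated at least thrice.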
(In general: Tetrazolium assays rely on reduction of a dye to a coloured formazan, in cell work by metabolically active cells.)

Experiment [2] has as its system KB. The experiment is described as follows: Cytotoxicity against human KB cells at 10 uM after 48 hrs by MTT assay. The experiment is classed as functional. An outline of the steps: as §1
For experiment [3], the system named is KB/VCR. As to the kind of experiment: Reversal of P-gp-mediated multidrug resistance in human KB/VCR cells assessed as reversal factor, ratio of vincristine ID50 without drug to vincristine ID50 with drug at 10 uM after 48 hrs by MTT assay. The experiment is classed as cell-based. An outline of the steps: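 KB/VCR cells in RPMI 1640 with 10% FBS (37 °C, 5% CO₂) seeded at 6 × 10⁴/ml in 24-well plates. They were co-treated with a range of vincristine concentrations, with or without test compound at 10 μM, and viability read by MTT. Vincristine ID₅₀ was derived relative to untreated cells (100%). RF = ID₅₀ of vincristine alone / ID₅₀ with compound. Triplicates, repeated at least thrice.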

Experiment [4] can be described thus: Cytotoxicity against vincristine-resistant human KB/VCR cells at 10 uM after 48 hrs by MTT assay. The experiment is classed as functional. An outline of the steps:
as §1

For experiment [5], the system named is K562. The experiment is described as follows: Cytotoxicity against human K562 cells at 10 uM after 48 hrs by MTT assay. The experiment is classed as functional. Conditions: K562, 48 h. An outline of the steps: as §1

As usually defined, the inhibition is how much of the control response was suppressed. A low value points to a weak effect. `COc1ccc2c(c1)CCc1ccc(OC)c(c1)Oc1ccc(cc1)-c1nc(NN)sc1-c1cccc(c1)O2`: the inhibition at 10 µM in experiment [1] came to 18.8%; in experiment [2], 0%; in experiment [4], 0%; in experiment [5], 32.1%. Moreover, the Ratio in experiment [3] was found to be 10.6.
Regarding `Nc1nc2c(s1)-c1cccc(c1)Oc1ccc(O)cc1CCc1ccc(O)c(c1)Oc1ccc-2cc1`, the inhibition at 10 µM in experiment [1] was determined as 10.1%; in experiment [2], 0%; in experiment [4] it was 0%; in experiment [5] it was 11.6%. The Ratio in experiment [3] amounted to 13.8.
On to `NNc1nc2c(s1)-c1cccc(c1)Oc1ccc(O)cc1CCc1ccc(O)c(c1)Oc1ccc-2cc1`, for which the inhibition at 10 µM in experiment [1] was 13.7%; in experiment [2] it was 51.1%; in experiment [4], 19.4%; in experiment [5] it was 37.1%.
For `COc1ccc2c(c1)CCc1ccc(OC)c(c1)Oc1ccc(cc1)-c1nc(N)sc1-c1cccc(c1)O2`, the inhibition at 10 µM in experiment [1] worked out at 26.8%; in experiment [2], 0%; in experiment [4] it was 0%; in experiment [5], 58.7%. In addition, the Ratio in experiment [3] came out at 12.3.
For the molecule `COc1ccc2c(c1)CCc1ccc(OC)c(c1)Oc1ccc(cc1)C(O)C(Br)c1cccc(c1)O2` (centres undefined), the inhibition at 10 µM was found to be 11.9% in experiment [1], 2.82% in experiment [2], 0% in experiment [4] and 38.5% in experiment [5]. Also, the Ratio in experiment [3] is 10.5.
